# UBC13 polyUb = UBC13 polyubiquitin chain formation inhibitors, primary screen, biochemical, TR-FRET, uHTS | Ubiquitin-conjugating enzyme E2 N (Homo sapiens), P61088 | inhibition, % at 20 µM | 0.47% of 330,000 active | AID 485273, 2010; in the data active = inhibition above about 45%, passing the limit was not always enough
# Apaf-1 inh = inhibitors of human Apaf-1 apoptosome, primary screen, biochemical, DEVD-Rh110 fluorescence, uHTS; Apoptotic protease-activating factor 1 (Homo sapiens), O14727; reconstituted apoptosome caspase-3 activity; inhibition, % at 20 µM; 0.71% of 330,000 active; AID 489030, 2010; active = inhibition of at least 40% at 20 µM;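 also: plate controls were DMSO wells for no effect and DEVD-CHO caspase inhibitor wells for full effect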
# Target sequence (O14727 whole entry, looked up): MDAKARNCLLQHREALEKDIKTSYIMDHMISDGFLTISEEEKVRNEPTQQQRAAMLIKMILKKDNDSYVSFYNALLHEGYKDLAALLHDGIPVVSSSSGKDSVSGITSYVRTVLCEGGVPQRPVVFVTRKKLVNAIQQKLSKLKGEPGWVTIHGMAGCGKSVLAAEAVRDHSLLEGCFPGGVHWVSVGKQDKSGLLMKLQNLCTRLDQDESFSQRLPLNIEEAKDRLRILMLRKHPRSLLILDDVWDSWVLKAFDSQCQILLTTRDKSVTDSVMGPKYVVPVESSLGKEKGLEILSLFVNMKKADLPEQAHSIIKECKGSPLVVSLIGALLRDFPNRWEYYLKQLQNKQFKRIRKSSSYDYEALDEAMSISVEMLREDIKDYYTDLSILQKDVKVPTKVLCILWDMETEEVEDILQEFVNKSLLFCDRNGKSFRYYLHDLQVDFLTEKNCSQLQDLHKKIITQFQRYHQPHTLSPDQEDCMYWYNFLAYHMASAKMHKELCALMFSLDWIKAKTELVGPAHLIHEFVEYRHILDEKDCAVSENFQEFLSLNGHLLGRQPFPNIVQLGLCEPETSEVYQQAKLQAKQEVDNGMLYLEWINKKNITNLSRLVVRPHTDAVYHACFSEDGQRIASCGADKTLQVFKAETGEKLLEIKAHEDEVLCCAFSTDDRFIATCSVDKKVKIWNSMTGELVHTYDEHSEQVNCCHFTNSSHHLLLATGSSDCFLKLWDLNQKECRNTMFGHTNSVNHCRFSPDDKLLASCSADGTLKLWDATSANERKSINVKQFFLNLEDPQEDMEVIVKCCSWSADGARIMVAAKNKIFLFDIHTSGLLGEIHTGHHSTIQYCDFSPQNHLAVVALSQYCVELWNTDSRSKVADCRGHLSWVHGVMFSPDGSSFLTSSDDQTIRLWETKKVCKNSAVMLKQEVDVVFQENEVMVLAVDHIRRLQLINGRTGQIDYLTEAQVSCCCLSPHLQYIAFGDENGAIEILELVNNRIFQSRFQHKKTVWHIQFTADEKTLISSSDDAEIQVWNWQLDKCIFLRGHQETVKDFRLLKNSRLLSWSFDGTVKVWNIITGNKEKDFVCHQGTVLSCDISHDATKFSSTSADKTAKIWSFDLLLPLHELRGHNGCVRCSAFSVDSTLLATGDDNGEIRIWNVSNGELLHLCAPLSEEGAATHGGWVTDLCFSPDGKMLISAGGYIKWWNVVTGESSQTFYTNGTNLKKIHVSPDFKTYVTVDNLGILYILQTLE
#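 Assay system: Apoptosome proteins | Medium: pH 7.5 Hepes buffer with CHAPS, BSA, DTT | Also added: Cytochrome c and DEVD-Rh110 substrate | Times: 30 min plus 50 min, RT | Detection: Rhodamine 110 fluorescence at Ex 480/Em 540 nm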
# MEKK3 PB1 HTS = modulators of MEKK3-MEK5 PB1 binding, primary screen, biochemical, wildtype MEKK3, multiplex bead flow cytometry, Alexa488-MEK5; Mitogen-activated protein kinase kinase kinase 3 (Homo sapiens), Q99759; bead-based flow cytometry, Alexa488-MEK5 binding to MEKK3; actives lie on both sides; 0 = blocked by unlabeled MEK5, 100 = vehicle; binding response (% of control), % at 10 µM; 1.4% of 290,000 active;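 active = binding response more than 3 SD above or below the average of its plate-row segment, actives on both sides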;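 also: Alexa488 bead fluorescence after subtracting the streptavidin-only scavenger bead signal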
# MEKK2 mut-MEK5 = MEK5 binding signal on mutant MEKK2 PB1, primary screen, biochemical, multiplex bead flow cytometry, Alexa488-MEK5. Alexa488-MEK5 binding to MEKK2 mutant. 0.35% of 290,000 active. percent response, % at 10 µM; in the data active = percent response above about 24%, passing the limit was not always enough
# PREPL inh = PREPL enzyme inhibitors, primary screen, biochemical, fluorescence polarization; Prolyl endopeptidase-like (Homo sapiens), Q4J6C6; recombinant PREPL, fluorescence polarization activity-based probe; inhibition, % at 5.96 µM; 0.68% of 320,000 active; AID 2751, 2010; in the data active = inhibition above about 43%;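 also: 0% = enzyme with DMSO and 100% = wells lacking enzyme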
# MEKK2wt PB1 HTS = modulators of MEK5 binding to wildtype MEKK2, primary screen, biochemical, multiplex bead flow cytometry, Alexa488-MEK5. Alexa488-MEK5 binding to MEKK2 WT; actives lie on both sides. binding response (% of control), % at 10 µM. 1.1% of 290,000 active. Mitogen-activated protein kinase kinase kinase 2 (Homo sapiens), Q9Y2U5. AID 1531, 2009; in the data active = binding response below about 67% or above about 130%
# MEKK2wt confirm = modulators of MEK5 binding to wildtype MEKK2, confirmation, biochemical, single concentration, multiplex bead flow cytometry | shares compounds with MEKK3 PB1 HTS | Alexa488-MEK5 binding to MEKK2 WT; actives lie on both sides | AID 1892, 2009 | 2.4% of 5,900 active | binding response (% of control), % at 10 µM; in the data active = binding response below about 16% or above about 210%; inactive = in between
# MEKK2mut confirm = mutant MEKK2 PB1-MEK5 binding signal retest – biochemical, single concentration, multiplex bead flow cytometry, confirmation; Alexa488-MEK5 binding to MEKK2 mutant; 2% of 5,900 active; percent response, % at 10 µM; shares compounds with MEKK3 PB1 HTS; in the data active = percent response mostly above about 71%, no sharp cut-off; inactive = mostly below about 38%;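 also: higher means compound restores mutant binding toward wildtype level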
# MEKK3 confirm = MEKK3 wild-type PB1 binding to MEK5, inhibitors, confirmation, biochemical, bead multiplex flow cytometry, single concentration, wildtype; shares compounds with MEKK3 PB1 HTS; Alexa488-MEK5 binding to MEKK3; stronger effect = lower value; binding response (% of control), % at 10 µM; 1.8% of 5,900 active; AID 1894, 2009;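 active = binding response below 72% of control, or above a set upper limit, though filed actives all read lower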;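 also: 100% = DMSO only wells and 0% = binding blocked by excess unlabeled MEK5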
# * marks the source's active call; other numbers are inactive results; nt = not tested or not shown; [ ] = remark or other dose. In the library only some 3.1% were active in any assay of this set; here they are far more common.
SMILES,UBC13 polyUb,Apaf-1 inh,MEKK3 PB1 HTS,MEKK2 mut-MEK5,PREPL inh,MEKK2wt PB1 HTS,MEKK2wt confirm,MEKK2mut confirm,MEKK3 confirm
CC1CCCCN1C(=O)CSc1nc2ccccc2[nH]1 (centres undefined),-1.8,2.5,143.0*,6.0,7.5,126.0,107.0,8.0,108.0
O=C(COc1ccccc1)NCC1(N2CCCCC2)CCCCC1,-4.0,3.1,103.0,31.0,30.1,147.0*,115.0,-2.0,101.0
COc1ccc(CNC(=O)N2CCN(C(=O)c3ccccc3)CC2)cc1,-6.0,6.1,nt,nt,nt,nt,nt,nt,nt
CC(C)C(=O)NNC(=O)CSc1nc(C2CCCCC2)nc2ccccc12,-1.1,8.1,140.0*,2.0,-1.2,108.0,103.0,3.0,104.0
COc1cccc(C(=O)Nc2ccccc2C(=O)NCC2CCCO2)c1 (centres undefined),7.3,1.6,103.0,4.0,-5.5,108.0,nt,nt,nt
Cc1ccc(S(=O)(=O)N(C)CC(=O)N2CCN(Cc3ccccc3)CC2)cc1,-4.6,3.2,103.0,-5.0,nt,100.0,nt,nt,nt
Cc1ccc(C(=O)C[n+]2ccc3ccccc3c2)cc1,1.0,19.2,102.0,2.0,17.0,105.0,nt,nt,nt
Cc1ccc(-c2nc(N)sc2CC(=O)OCC(=O)N2C(C)CCCC2C)cc1 (centres undefined),-2.0,8.6,140.0*,1.0,2.1,111.0,98.0,-5.0,101.0
Cc1c(C)n(Cc2ccc(F)cc2)c2ccc(C(=O)NCCN3CCOCC3)cc12,5.0,14.4,94.0,3.0,1.3,105.0,nt,nt,nt
CC1S/C(=C(\C#N)C(=O)NCc2ccco2)N(Cc2ccco2)C1=O (centres undefined),2.2,3.2,49.0*[inhibitor],-34.0,7.6,38.0*[inhibitor],100.0,1.0,101.0
CCCOc1ccccc1C(=O)Nc1ccc(S(=O)(=O)N2CCN(C)CC2)cc1,7.9,5.2,101.0,13.0,-3.8,111.0,nt,nt,nt
CCCN(CC(=O)Nc1ccccc1OC)C(=O)c1cccc(S(=O)(=O)Nc2ccc(OC)cc2)c1,2.7,4.7,nt,nt,-9.2,nt,nt,nt,nt
CN(CC1CCCO1)S(=O)(=O)c1ccc(C(=O)Nc2ccc(S(N)(=O)=O)cc2)cc1 (centres undefined),-0.4,7.2,101.0,-1.0,1.8,101.0,nt,nt,nt
CC(C)(CN1CCCCC1)NS(=O)(=O)c1ccc(Cl)cc1,2.2,-2.3,102.0,5.0,-1.7,104.0,nt,nt,nt
CC(=O)CN1Cc2ccccc2/C1=N\C(=O)Nc1ccccc1,-1.8,-10.5,77.0*[inhibitor],-9.0,3.9,86.0,101.0,-6.0,101.0
COc1ccc(N2CCN(C(=O)CN(Cc3ccccc3)S(C)(=O)=O)CC2)cc1,-2.4,2.9,55.0*[inhibitor],-22.0,11.1,64.0,111.0,13.0,106.0
COc1cccc(OC)c1NC(=O)Cc1nn(C)c(=O)c2ccccc12,8.8,1.5,125.0*,8.0,0.0,123.0,98.0,1.0,98.0
